STAT3 act: STAT3 signaling activation; 0.91% of 190,000 active; U3A cells, IL-6 STAT3-luciferase reporter, luminescence; 100% = signal with IL-6 EC80 alone; activation (% of control), % at 5.6 µM;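 active = activation above the screen-wide mean of compound activation plus 3 SD, cut at about 130% in these data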;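 note: 0% = background luminescence of wells with medium and substrate only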
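Material: STAT3-luciferase reporter U3A cells. Controls: IL-6-treated wells, 100% activation. Read-out: % activation versus median of IL-6-stimulated wells. Probe or stimulus: IL-6 stimulus at 33 ng/mL final. Timing: compound 1 h, then IL-6 6 h at 37 °C. Signal: reporter luminescence signal.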
AHR act: activators of human aryl hydrocarbon receptor | P35869 | AHR-responsive luciferase reporter cells, luminescence | activation, % at 5 µM | 2.5% of 320,000 active; in the data active = activation above about 47%;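 note: 0% = vehicle wells and 100% = reference agonist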
Hsp70 act: transcriptional activators of Hsp70 | HeLa Hsp70 promoter luciferase reporter, luminescence; scaled: vehicle 0, proteasome-inhibitor control 100% | activation, % at 10 µM | 0.04% of 200,000 active | AID 1203;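 active = activation above the mean across all tested compounds plus 3 SD, cutoff set per campaign, cut at about 5.5% in these data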;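 note: 100% = MG132 at 30 µM as the positive control and 0% = DMSO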
PERK inh: inhibitors of human PERK kinase. Q9NZJ5. CHO PERK-DD fusion, SEAP luminescence translation reporter. inhibition, % at 5.6 µM. 0.17% of 220,000 active. AID 1416;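 active = inhibition above the mean inhibition of all tested compounds plus 3 SD, set separately per screening campaign, cut at about 2.9% in these data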;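 note: PERK kinase domain activated by AP20187 dimerizer at 100 nM; 0% = DMSO with dimerizer and 100% = rapamycin at 8.4 µM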
HSF1 inh: HSF1 inhibition; NIH3T3-HGL HSE-luciferase, MG132-induced, luminescence 8 h; hits give low values; activity change, negative = inhibition, % at 7.5 µM (by protocol); 0.77% of 300,000 active;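 active = more than half of replicate wells show activity change below -50%, luminescence cut by over half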;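 note: luciferase reports HSF-1 transcriptional activity via heat shock element; 0% = median of DMSO wells and -100% = zero luminescence signal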
PolyA inhibitor: blocks polyadenylation in yeast reporter cells; activity score, % at 12 µM; AID 1875; S. cerevisiae SKY197-pL101 polyadenylation reporter, beta-gal luminescence; efflux-impaired pdr1/pdr3 knockout yeast; score 100 = 6 SD above DMSO; 0.02% of 300,000 active;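 active = lowest replicate activity score at least 50, where 100 means six control SD above control mean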;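 note: yeast exposed to compound for 9 h at 30 °C; higher score means more reporter readthrough which indicates perturbed polyadenylation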
Active calls of the source: *; ? = inconclusive; . = no result shown. Hits are enriched below; roughly 3.6% of the tested compounds scored in any of these assays.

SMILES	STAT3 act	AHR act	Hsp70 act	PERK inh	HSF1 inh	PolyA inhibitor
CSC(=S)N/N=C/c1ccc(Br)cc1	83	20	0	1	7	-27
NC(=O)c1cc(Br)cc2c3c([nH]c12)CCCC3	82	64*	0	-1	-2	-39
CC(=O)Nc1nc2c(ccc3ccccc32)s1	.	37	.	.	9	6
Cc1oc(/C=N/NC(=O)CC2(C)OCCO2)cc1Br	102	15	0	1	-53*	16
Clc1ccc(/C=N/NC2=Nc3cccc4cccc2c34)cc1	119	27	0	1	10	-2
N#Cc1ccccc1OCCN1C(=O)c2ccccc2C1=O	103	7	0	0	17	-6
Cc1cc(Br)ccc1NC(=O)CNC(=O)Cc1ccc(S(=O)(=O)N2CCOCC2)s1	.	5	.	.	2	-4
COc1ccc(OC)c(Nc2nc(NCCCN(C)C)nc(N)c2[N+](=O)[O-])c1	.	38	.	-1	-9	19
Cc1cscc1NC(=O)/C=C/C(=O)O	.	10	.	3.5*	-4	3
COc1ccccc1NC(C)C(=O)N/N=C/c1ccccc1OCc1cccc(Br)c1 (configuration not stated)	102	52*	0	1	-4	23
O=C(c1cc(Br)c[nH]1)N1CCSCC1	.	3	.	.	-84*	8
Cc1ccccc1C(=O)NC(C(N)=O)P(=O)(OC(C)C)OC(C)C (configuration not stated)	.	-1	.	1	2	-2
COc1cccc(-c2nnc3n2N=C(c2cc(OC)ccc2OC)CS3)c1	105	59*	0	-1	-7	-14
COc1cccc(C(=O)Nc2sc(C(C)C)cc2C(N)=O)c1OC	.	24	.	1	-79*	-6
Nc1ccccc1C(=O)N1CCCC1	93	1	2	3.1*	-7	3
O=C(Nc1ccccc1Cl)C(=O)c1cn(CC(=O)N2CCOCC2)c2ccccc12	.	73*	.	.	-6	0
CCCCOC(=O)Cn1c(=N)n(CCN2CCOCC2)c2ccccc21	103	0	0	1	4	13
COc1ccc(-c2nn(-c3ccccc3)cc2CO)cc1	99	10	0	-1	10	-14
CCC(=O)Nc1nc(N)n(-c2ccccc2)n1	95	4	-1	1	-5	12
CC/C(=N\NC(=O)c1ccc2c(c1)OCO2)c1ccccc1	.	.	.	.	7	4
Cc1ccc(S(=O)(=O)N2CCCCC2)cc1C(=O)NCc1ccc(S(N)(=O)=O)cc1	.	-1	.	.	.	.
CCN(CC)CCN1CCn2c3c(c4cc(C)ccc42)CCCC31 (configuration not stated)	105	15	0	-1	-5	7
O=C(Cc1ccccc1Cl)NCc1cccnc1	.	1	.	.	1	8
Cc1ccccc1NS(=O)(=O)c1ccc(C(=O)N2CCCC(C(F)(F)F)C2)cc1 (configuration not stated)	.	0	.	.	3	17
CCN(CC)CCNc1cc(C)c(C#N)c2nc3ccccc3n12	.	48*	.	.	-5	-5
SMILES	STAT3 act	AHR act	Hsp70 act	PERK inh	HSF1 inh	PolyA inhibitor
COc1ccc(C(=O)Nn2c(SCC(=O)NCc3ccco3)nc3ccccc3c2=O)cc1	48	-2	0	0	-75*	6
COc1ccc(NC(=O)[C@@H]2[C@@H]3C(=O)N(C4CCCCC4)C(=O)[C@@H]3C3c4ccccc4C=CN32)cc1 (some centres not stated)	115	90*	0	0	4	5
Oc1ccc(Nc2nc(-c3cccnc3)cs2)cc1	.	74*	.	.	33	7
Cc1cc(C)c(NC(=O)Nc2ccc3c(c2)OCO3)c(C)c1	.	51*	.	.	-75*	6
Cc1ccc(C(=O)OCC(=O)c2cc(C)n(CC3CCCO3)c2C)cc1 (configuration not stated)	105	-3	0	-1	-39	-18
COc1cc(/C=C2/SC(=S)N(CC(=O)Nc3cccnc3)C2=O)cc(OC)c1OC	95	51*	0	0	-3	?
CN1CCN(c2nc(-c3ccc(C(C)(C)C)cc3)nc3ccccc23)CC1	.	46	.	.	-80*	1
CC(C)OC(=O)Cn1c(=O)oc2ccccc21	98	0	0	1	-52*	11
COc1cc(C2CC(=O)Oc3c(C(CCN4CCN(c5ccccc5)CC4)c4ccc(N(C)C)cc4)c(OC)cc(OC)c32)cc(OC)c1OC (configuration not stated)	.	1	.	.	1	-8

Source: PubChem BioAssay (several laboratories)
